A selection: hits, their analogues and other compounds. The true share with any hit is near 2.6%.
RanGTP-Imp inh: inhibitors of RanGTP-importin-beta interaction, primary screen, biochemical, FRET, CFP-Ran, YFP-importin-beta, homogeneous; cell-free CFP-Ran/YFP-importin-beta FRET ratio; 300,000 compounds, 1.1% hits; Ran GTPase (GTP-bound) - importin-beta complex; inhibition, % (concentration not given with the values);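 active = more than half of the replicate wells show a fall in the fluorescence ratio signal beyond about 16%, limit read from the data, passing the limit was not always enough; inconclusive = exactly half of the replicate wells pass the set limit; inactive = fewer than half of replicates pass the limit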;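 also: 0% = DMSO wells and 100% = Ran loaded with GDP instead of GTP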
Runt-SMMHC FRET: inhibitors of RUNX1 Runt–CBFb-SMMHC binding, primary screen, biochemical, FRET, Cerulean-Runt, Venus-CBFb-SMMHC, uHTS; Cerulean-Runt/Venus-CBFb-SMMHC FRET ratio 530/480, 1 h; inhibition, % at 20 µM; 220,000 compounds, 0.74% hits;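 active = mean inhibition across duplicate retests at 20 µM reaching about 50%, limit read from the data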;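 also: 0% = DMSO wells and 100% = wells with excess untagged CBFb-SMMHC; inhibitors lower the FRET ratio by blocking Runt binding to CBFb-SMMHC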
Target sequence (Q01196 whole entry, looked up): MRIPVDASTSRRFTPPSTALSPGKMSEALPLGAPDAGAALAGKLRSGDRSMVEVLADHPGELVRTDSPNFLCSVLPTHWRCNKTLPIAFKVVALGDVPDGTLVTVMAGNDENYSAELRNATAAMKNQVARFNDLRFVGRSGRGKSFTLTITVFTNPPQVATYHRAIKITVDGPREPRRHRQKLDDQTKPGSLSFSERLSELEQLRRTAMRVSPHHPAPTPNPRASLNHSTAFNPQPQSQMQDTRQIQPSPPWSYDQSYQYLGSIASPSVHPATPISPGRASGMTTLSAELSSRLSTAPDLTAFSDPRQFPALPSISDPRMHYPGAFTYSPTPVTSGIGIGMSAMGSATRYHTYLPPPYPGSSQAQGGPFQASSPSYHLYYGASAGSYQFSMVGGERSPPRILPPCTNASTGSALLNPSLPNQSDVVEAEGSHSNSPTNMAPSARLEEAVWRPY
Target sequence (Q13951 whole entry, looked up): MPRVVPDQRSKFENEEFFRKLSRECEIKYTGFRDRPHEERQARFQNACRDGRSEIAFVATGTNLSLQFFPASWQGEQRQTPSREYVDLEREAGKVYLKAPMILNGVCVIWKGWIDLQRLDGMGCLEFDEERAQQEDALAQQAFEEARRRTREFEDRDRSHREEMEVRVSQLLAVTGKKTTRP
VIM-2 inh: VIM-2 metallo-beta-lactamase inhibitors, primary screen, biochemical, epi-absorbance readout, Pseudomonas aeruginosa enzyme | purified VIM-2, nitrocefin hydrolysis, epi-absorbance fluorescence | inhibition, % at 5.6 µM | 290,000 compounds, 0.89% hits | AID 1527, 2009;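 active = inhibition above the mean of all tested compounds plus 3 SD, cutoff set per screening run, cut at about 7.5% in these data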;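 also: red hydrolysis product quenches plate fluorescence so inhibitors raise well fluorescence; 0% = enzyme with DMSO and 100% = DMSO without enzyme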
Runt-CBFb FRET: inhibitors of RUNX1 Runt–CBFb binding, primary screen, biochemical, FRET, Cerulean-Runt, Venus-CBFb, uHTS; Runt-related transcription factor 1 (Homo sapiens) + Core-binding factor subunit beta …; Cerulean-Runt/Venus-CBFb FRET ratio 530/480, 1 h; inhibition, % at 20 µM; 220,000 compounds, 0.46% hits; AID 1496, 2009;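 active = inhibition over about 50% at 20 µM in the single-dose screen, limit read from the data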;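 also: 0% = DMSO wells and 100% = excess unlabeled CBFb competitor control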
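Reagent – Venus-CBFb binding partner, 100 nM · Assay system – Cerulean-tagged RUNX1 Runt domain (FRET donor) fusion protein · Input – 100 nM per protein · Incubation – two 1 h room-temperature incubations shielded from light · Measured by – FRET fluorescence · Medium – Tris buffer pH 7.5 with salts and BSA · Benchmarks – unlabeled CBFb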
IMP-1 inh: IMP-1 metallo-beta-lactamase inhibitors, primary screen, biochemical, epi-absorbance readout, Pseudomonas aeruginosa enzyme | purified IMP-1, nitrocefin hydrolysis, epi-absorbance fluorescence | 290,000 compounds, 0.45% hits | inhibition, % at 5.6 µM | metallo-beta-lactamase IMP-1 (Pseudomonas aeruginosa);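 active = inhibition above the mean plus 3 SD of all compounds in the same screening run, cut at about 4.5% in these data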;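 also: 0% = IMP-1 with DMSO and 100% = DMSO wells lacking enzyme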
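System: purified recombinant IMP-1 beta-lactamase. Medium: Zinc- and detergent-supplemented HEPES buffer, pH 7.1. Compound: one 5.6 µM dose […]. Schedule: 15 min preincubation plus 25 min reaction at 25 °C. Technique: Epi-absorbance fluorescence, 480 nm excitation, 530 nm emission.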
The depositor's hits bear a star; ? = inconclusive; · = no result shown.

SMILES	RanGTP-Imp inh	Runt-SMMHC FRET	VIM-2 inh	Runt-CBFb FRET	IMP-1 inh
CCN1CCc2c(sc(NC(=O)c3ccc(S(=O)(=O)N4CCCC4)cc3)c2C(=O)NC)C1	45.7*	·	8.7*	·	0.1
Cn1c(C(=O)NC2CCCCC2)cc2c(=O)n3ccccc3nc21	2.5	·	5.4	·	1.4
Cc1cc(NC(=O)C2C3C(=O)N(CC4CCCO4)C(C(=O)NCc4ccccc4)C34C=CC2(C)O4)no1 (stereo not drawn)	0.1	0.7	-2.9	0.0	5.0*
O=c1[nH]cnc2c1sc1nc(-c3ccccc3)c3c(c12)CCCC3	5.7	-1.9	-3.1	-2.4	-1.1
Cc1ccc(S(=O)(=O)N2CCN(c3ccnc4cc(Cl)ccc34)CC2)cc1	-2.3	-1.8	10.2*	-0.3	-0.4
c1ccc2c(N3CCCCC3)nc(N3CCCC3)nc2c1	-1.0	0.1	10.8*	1.0	-2.6
Cc1oc2c(CN3CCCCC3C)c(O)ccc2c(=O)c1-c1ccc(Br)cc1 (stereo not drawn)	-1.9	·	-3.3	·	-3.3
COCCn1cnc2c(c1=O)c1nc3ccccc3nc1n2/N=C/c1ccco1	2.5	-28.7	1.9	3.0	-0.1
Cc1ccc(NC(=S)Nc2cccc(-c3n[nH]c(=S)o3)c2)cc1	-0.4	6.8	-3.9	21.6	-6.0
Cc1nc2nc(-c3ccccc3)cn2nc1C	111.3*	60.5*	-0.8	45.6	-0.8
O=C(CN1C(=O)/C(=C/c2ccccc2)SC1=S)NC1C=CS(=O)(=O)C1 (stereo not drawn)	0.3	·	-0.7	·	0.7
O=C(O)c1cccc2c1C(=O)c1ccccc1C2=O	1.6	-4.1	2.8	2.5	-1.1
CC(=O)Nc1ccc(-c2nnc(SCC(=O)n3c4c(c5ccccc53)CCCC4)n2C)cc1	-3.0	1.7	4.9	-1.7	4.2
CCOC(=O)C1CCCN(C2=C(NS(=O)(=O)c3ccc(Br)cc3)C(=O)c3ccccc3C2=O)C1 (stereo not drawn)	1.4	·	8.2*	·	0.7
COc1cccc(NC(=O)CN(C)C(=O)c2cc(-c3cccc(Br)c3)nc3ccccc23)c1	6.9	·	·	·	·
CC(C)(CCl)C(=O)Nc1ccc(C(F)(F)F)cc1	3.1	-2.5	-0.7	0.2	-0.3
Cn1c(SCC(=O)n2c3c(c4ccccc42)CCCC3)nnc1-c1ccccc1	-3.1	-3.3	8.7*	-9.1	1.3
CCC1(CC)NC(=O)N(CC(=O)OC(C)C(=O)Nc2cc([N+](=O)[O-])ccc2OC)C1=O (stereo not drawn)	0.0	·	1.8	·	1.2
Oc1c(CN2CCCCC2)cc(COCc2ccccc2)c2cccnc12	6.9	-4.5	12.1*	0.1	-2.3
CCOC(=O)c1c(C)cc(C)n2c1nc1ccccc12	-2.0	-8.4	10.8*	1.0	-4.4
Cc1c(C)n(CCc2ccccc2)c2ncnc(NN)c12	4.7	·	7.8*	·	0.6
CCNc1nc(SCC(N)=O)nc2sc3c(c12)CCN(C)C3	48.4*	·	3.9	·	3.8
COc1ccc(-c2nn(CCC#N)cc2C(=O)Nc2cccc(C(=O)O)c2)cc1OC	-5.5	·	-3.5	·	-2.4
Cc1nn(CC(=O)N2CCN(C)CC2)c(=O)c2c1sc1ccccc12	1.3	·	10.9*	·	-4.4
O=C1C=C(Nc2ccc(Cl)cc2)CC(c2ccco2)C1 (stereo not drawn)	28.8*	-0.7	-2.0	1.3	-3.0
SMILES	RanGTP-Imp inh	Runt-SMMHC FRET	VIM-2 inh	Runt-CBFb FRET	IMP-1 inh
NNC(=O)c1nc[nH]c1C(=O)Nc1ccccn1	1.4	-9.2	-2.7	-1.1	7.6*
CCNc1ccc(Br)cc(C(=O)/C=C/c2ccccc2Cl)c1=O	-12.7	·	0.2	·	10.6*
Cc1cc2n(c(=O)c1C#N)CCCN2c1cccc(Cl)c1	-0.2	-1.2	10.3*	-1.9	3.3
Cc1ccc(S(=O)(=O)CCC(=O)Nc2cccc(C)c2)cc1	2.8	3.0	-0.8	-1.1	-0.6
COc1ccccc1NC(=O)CCCc1nnc2n(C)c(=O)c3sccc3n12	-3.4	·	-1.0	·	-1.7
Cc1cc(C(=O)CN2C(=O)c3cccc(N)c3C2=O)c(C)n1Cc1cccs1	66.4*	61.6*	0.9	19.1	3.5

From PubChem BioAssay
